From ChEMBL document CHEMBL5357024, “MDM2 Antagonist Idasanutlin Reduces HDAC1/2 Abundance and Corepressor Partners but Not HDAC3” (ACS Med Chem Lett, 2024) come the findings set out here.

Common to all, as to assay type: cell-based
The target of test [1] is T1, E3 ubiquitin-protein ligase Mdm2/Histone deacetylase 1 (Homo sapiens) (UniProt Q00987+Q13547). Nature of the test: PROTAC activity at MDM2/HDAC1 in human HCT-116 cells assessed as decrease in HDAC1 abundance by measuring remaining activity at 1 uM measured after 24 hrs by Western blot analysis (reference value: 100%). Put shortly:
(§1)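 HCT116 cells seeded in six-well plates for 24 h, then exposed 24 h to compound (0.01–10 μM) or DMSO in fresh medium. Lysis in Tris-HCl/NaCl/NP-40/Triton X-100 with protease inhibitor. Bradford-normalised 30 μg protein per lane. Quantitative Western blot used specific HDAC1, HDAC2, HDAC3, LSD1 or Sin3a antibodies with IRDye secondaries. Abundance compared with DMSO, n = 2 replicates.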
A general note: In western blotting, separated proteins are transferred to a membrane and probed.

Test [2] addresses T1, E3 ubiquitin-protein ligase Mdm2/Histone deacetylase 1 (Homo sapiens). Nature of the test: PROTAC activity at MDM2/HDAC1 in human HCT-116 cells assessed as decrease in HDAC1 abundance by measuring remaining activity at 10 uM measured after 24 hrs by Western blot analysis (reference value: 100%). Put shortly:
as §1

In test [3] the target is E3 ubiquitin-protein ligase Mdm2/Histone deacetylase 2 (Homo sapiens) (UniProt Q00987+Q92769). Nature of the test: PROTAC activity at MDM2/HDAC2 in human HCT-116 cells assessed as decrease in HDAC2 abundance by measuring remaining activity at 10 uM measured after 24 hrs by Western blot analysis (reference value: 100%). Put shortly:
as §1

Test [4] deals with T1, E3 ubiquitin-protein ligase Mdm2/Histone deacetylase 1 (Homo sapiens). Nature of the test: PROTAC activity at MDM2/HDAC1 in human HCT-116 cells assessed as induction of HDAC1 degradation by Western blot analysis. The settings on record: dose 0.01-10 µM.
Test [5] addresses E3 ubiquitin-protein ligase Mdm2/Histone deacetylase 3 (Homo sapiens) (UniProt Q00987+O15379). Nature of the test: PROTAC activity at MDM2/HDAC3 in human HCT-116 cells assessed as reduction in HDAC3 abundance by measuring remaining activity at 5 uM measured after 24 hrs by Western blot analysis. Put shortly:
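HCT116 cells in DMEM with 10% FBS and glutamine/penicillin/streptomycin at 37 °C, 5% CO2. Seeded 4 × 10^5 cells/well, after 24 h treated 24 h with DMSO or compound in fresh medium. Lysed in Tris-HCl/NaCl/NP-40/Triton X-100 buffer with protease inhibitor, Bradford-quantified, 30 μg protein per lane. Quantitative Western blot with specific HDAC1/2/3 antibodies, IRDye secondaries, infrared imaging, versus DMSO. n = 2 replicates.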

Test [6] deals with T2, Paired amphipathic helix protein Sin3a (Homo sapiens) (UniProt Q96ST3).
T2 sequence (whole entry): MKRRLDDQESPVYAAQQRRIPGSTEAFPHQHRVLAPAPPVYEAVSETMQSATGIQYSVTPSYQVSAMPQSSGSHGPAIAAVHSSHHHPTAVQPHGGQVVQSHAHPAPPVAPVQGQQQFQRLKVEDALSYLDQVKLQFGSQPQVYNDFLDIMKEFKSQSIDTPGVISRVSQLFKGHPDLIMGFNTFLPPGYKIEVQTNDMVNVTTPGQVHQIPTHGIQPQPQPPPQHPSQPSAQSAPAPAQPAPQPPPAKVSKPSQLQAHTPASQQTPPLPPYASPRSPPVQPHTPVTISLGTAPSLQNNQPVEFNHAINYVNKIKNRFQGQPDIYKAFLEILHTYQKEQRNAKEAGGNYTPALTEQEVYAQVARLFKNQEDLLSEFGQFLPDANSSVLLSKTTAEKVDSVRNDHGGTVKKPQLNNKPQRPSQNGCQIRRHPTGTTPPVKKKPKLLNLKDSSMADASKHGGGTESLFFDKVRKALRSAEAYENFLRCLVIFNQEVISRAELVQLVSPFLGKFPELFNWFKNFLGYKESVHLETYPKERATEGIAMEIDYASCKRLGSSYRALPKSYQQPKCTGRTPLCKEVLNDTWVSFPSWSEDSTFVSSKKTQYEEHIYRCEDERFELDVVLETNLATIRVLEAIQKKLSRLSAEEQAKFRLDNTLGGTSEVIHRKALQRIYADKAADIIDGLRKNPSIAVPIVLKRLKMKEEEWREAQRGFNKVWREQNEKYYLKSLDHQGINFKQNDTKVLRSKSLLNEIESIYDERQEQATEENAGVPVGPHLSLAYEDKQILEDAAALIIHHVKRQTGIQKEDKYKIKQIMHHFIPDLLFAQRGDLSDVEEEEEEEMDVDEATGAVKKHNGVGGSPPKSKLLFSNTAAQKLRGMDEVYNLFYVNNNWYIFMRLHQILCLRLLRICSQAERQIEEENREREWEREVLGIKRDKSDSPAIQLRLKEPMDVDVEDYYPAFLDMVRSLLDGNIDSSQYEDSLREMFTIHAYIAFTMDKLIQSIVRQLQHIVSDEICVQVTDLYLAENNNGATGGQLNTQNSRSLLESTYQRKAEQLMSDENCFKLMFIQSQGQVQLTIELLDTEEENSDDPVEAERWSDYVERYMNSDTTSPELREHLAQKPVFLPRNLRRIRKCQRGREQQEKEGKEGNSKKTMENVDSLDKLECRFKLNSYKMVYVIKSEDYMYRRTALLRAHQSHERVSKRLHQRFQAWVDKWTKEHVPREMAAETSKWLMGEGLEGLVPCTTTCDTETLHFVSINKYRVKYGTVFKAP
Nature of the test: Induction of SIN3A degradation in human HCT-116 cells assessed as reduction in SIN3A abundance by measuring remaining activity at 0.025 uM measured after 24 hrs by Western blot analysis (reference value: 100%). Put shortly:
as §1

The target of test [7] is T2, Paired amphipathic helix protein Sin3a (Homo sapiens). Nature of the test: Induction of SIN3A degradation in human HCT-116 cells assessed as reduction in SIN3A abundance by measuring remaining activity at 0.1 uM measured after 24 hrs by Western blot analysis (reference value: 100%). Put shortly:
as §1

For test [8] the target is unchanged. Briefly: Induction of SIN3A degradation in human HCT-116 cells assessed as reduction in SIN3A abundance by measuring remaining activity at 0.5 uM measured after 24 hrs by Western blot analysis (reference value: 100%). Put shortly:
as §1

Test [9] shares this target. Briefly: Induction of SIN3A degradation in human HCT-116 cells assessed as reduction in SIN3A abundance by measuring remaining activity at 2.5 uM measured after 24 hrs by Western blot analysis (reference value: 100%). Put shortly:
as §1

Test [10] has as its target Lysine-specific histone demethylase 1A (Homo sapiens) (UniProt O60341). Briefly: Induction of LSD1 degradation in human HCT-116 cells assessed as reduction in LSD1 abundance by measuring remaining activity at 0.05 uM measured after 24 hrs by Western blot analysis (reference value: 100%). Put shortly: as §1
The target is the same in test [11]. Nature of the test: Induction of LSD1 degradation in human HCT-116 cells assessed as reduction in LSD1 abundance by measuring remaining activity at 0.1 uM measured after 24 hrs by Western blot analysis (reference value: 100%). Put shortly:
as §1

Test [12] has the same target. Nature of the test: Induction of LSD1 degradation in human HCT-116 cells assessed as reduction in LSD1 abundance by measuring remaining activity at 0.5 uM measured after 24 hrs by Western blot analysis (reference value: 100%). Put shortly:
as §1

Test [13] shares this target. Briefly: Induction of LSD1 degradation in human HCT-116 cells assessed as reduction in LSD1 abundance by measuring remaining activity at 1 uM measured after 24 hrs by Western blot analysis (reference value: 100%). Put shortly: as §1

Structures are written as SMILES.

T1 sequence (Q00987 whole entry, looked up): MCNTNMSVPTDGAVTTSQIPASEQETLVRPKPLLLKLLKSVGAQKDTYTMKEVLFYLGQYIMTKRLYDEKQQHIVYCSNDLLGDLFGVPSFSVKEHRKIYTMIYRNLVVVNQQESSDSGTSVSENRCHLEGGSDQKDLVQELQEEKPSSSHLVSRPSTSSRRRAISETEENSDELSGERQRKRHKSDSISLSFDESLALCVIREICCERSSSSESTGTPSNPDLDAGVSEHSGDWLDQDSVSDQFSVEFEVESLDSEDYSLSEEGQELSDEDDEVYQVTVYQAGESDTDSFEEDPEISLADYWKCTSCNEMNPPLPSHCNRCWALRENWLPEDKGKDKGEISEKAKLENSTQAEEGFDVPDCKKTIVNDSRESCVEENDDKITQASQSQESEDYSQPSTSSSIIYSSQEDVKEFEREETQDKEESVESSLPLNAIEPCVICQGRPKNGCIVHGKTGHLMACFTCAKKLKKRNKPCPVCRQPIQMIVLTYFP
T1 sequence (Q13547 whole entry, looked up): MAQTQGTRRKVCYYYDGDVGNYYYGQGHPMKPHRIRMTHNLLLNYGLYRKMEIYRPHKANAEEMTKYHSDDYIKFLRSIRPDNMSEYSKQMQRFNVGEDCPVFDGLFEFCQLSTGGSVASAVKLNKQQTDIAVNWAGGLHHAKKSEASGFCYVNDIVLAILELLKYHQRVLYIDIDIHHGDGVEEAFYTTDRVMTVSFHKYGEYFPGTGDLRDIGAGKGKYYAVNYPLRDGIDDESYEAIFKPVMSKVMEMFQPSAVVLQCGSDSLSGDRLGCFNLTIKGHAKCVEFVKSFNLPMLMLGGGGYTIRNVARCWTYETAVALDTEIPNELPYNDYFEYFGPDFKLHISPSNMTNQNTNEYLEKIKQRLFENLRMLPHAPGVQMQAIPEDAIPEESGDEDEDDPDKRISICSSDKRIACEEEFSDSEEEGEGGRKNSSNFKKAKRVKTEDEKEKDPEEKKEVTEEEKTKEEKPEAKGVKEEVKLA
Sequence of E3 ubiquitin-protein ligase Mdm2/Histone deacetylase 2 (Homo sapiens) (Q00987 whole entry, looked up): as the sequence (Q00987 whole entry, looked up) above
Sequence of E3 ubiquitin-protein ligase Mdm2/Histone deacetylase 2 (Homo sapiens) (Q92769 whole entry, looked up): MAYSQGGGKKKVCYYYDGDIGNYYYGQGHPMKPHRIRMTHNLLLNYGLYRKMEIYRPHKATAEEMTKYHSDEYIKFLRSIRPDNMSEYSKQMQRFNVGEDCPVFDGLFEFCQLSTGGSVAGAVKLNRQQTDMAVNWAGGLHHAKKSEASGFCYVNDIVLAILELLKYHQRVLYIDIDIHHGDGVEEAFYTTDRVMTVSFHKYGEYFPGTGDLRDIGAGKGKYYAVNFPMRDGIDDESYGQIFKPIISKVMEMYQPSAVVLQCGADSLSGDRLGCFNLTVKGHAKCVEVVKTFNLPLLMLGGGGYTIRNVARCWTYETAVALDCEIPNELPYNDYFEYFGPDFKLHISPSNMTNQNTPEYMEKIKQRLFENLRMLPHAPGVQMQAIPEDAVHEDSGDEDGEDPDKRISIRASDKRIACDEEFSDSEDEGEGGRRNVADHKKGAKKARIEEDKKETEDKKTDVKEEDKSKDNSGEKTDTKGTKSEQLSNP
Sequence of E3 ubiquitin-protein ligase Mdm2/Histone deacetylase 3 (Homo sapiens) (O15379 whole entry, looked up): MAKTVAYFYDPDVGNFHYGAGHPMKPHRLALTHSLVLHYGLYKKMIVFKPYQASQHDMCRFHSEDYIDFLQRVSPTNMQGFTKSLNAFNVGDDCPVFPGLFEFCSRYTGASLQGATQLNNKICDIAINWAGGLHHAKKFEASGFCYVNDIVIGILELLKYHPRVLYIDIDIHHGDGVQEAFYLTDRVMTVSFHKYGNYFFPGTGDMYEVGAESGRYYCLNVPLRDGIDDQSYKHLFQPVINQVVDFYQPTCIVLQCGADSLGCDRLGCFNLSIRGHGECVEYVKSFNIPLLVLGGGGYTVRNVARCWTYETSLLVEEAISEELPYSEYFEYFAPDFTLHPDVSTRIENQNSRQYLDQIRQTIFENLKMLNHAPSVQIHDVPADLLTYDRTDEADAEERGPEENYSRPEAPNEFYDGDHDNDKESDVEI
Sequence of E3 ubiquitin-protein ligase Mdm2/Histone deacetylase 3 (Homo sapiens) (Q00987 whole entry, looked up): as the sequence (Q00987 whole entry, looked up) above

With `COc1cc(C(=O)NCCOCCOCCOCCOCCC(=O)Nc2ccc(C(=O)Nc3ccccc3N)cc2)ccc1NC(=O)[C@@H]1N[C@@H](CC(C)(C)C)[C@](C#N)(c2ccc(Cl)cc2F)[C@H]1c1cccc(Cl)c1F`, the Activity in [1] is 43%; in test [2] it was 36%; in test [3], 54%; in test [4] it was “Dose-Dependent Effect”; in test [5], 105%; in test [6], 100%. Moreover, the Activity is 99% in test [7]; 79% in [8]; 57% in [9]; 95% in test [10]; 104% in [11]; 86% in test [12]. The Activity in test [13] is 81%.
